For twelve compounds, IC50, Ratio IC50 and half-life results are on record in ChEMBL document CHEMBL3414516, “Novel pyridyl substituted 4,5-dihydro-[1,2,4]triazolo[4,3-a]quinolines as potent and selective aldosterone synthase inhibitors with improved in vitro metabolic stability” (J Med Chem, 2015).

The first series has as its target T1, Aromatase (Homo sapiens, UniProt P11511).
T1 sequence (P11511 whole entry): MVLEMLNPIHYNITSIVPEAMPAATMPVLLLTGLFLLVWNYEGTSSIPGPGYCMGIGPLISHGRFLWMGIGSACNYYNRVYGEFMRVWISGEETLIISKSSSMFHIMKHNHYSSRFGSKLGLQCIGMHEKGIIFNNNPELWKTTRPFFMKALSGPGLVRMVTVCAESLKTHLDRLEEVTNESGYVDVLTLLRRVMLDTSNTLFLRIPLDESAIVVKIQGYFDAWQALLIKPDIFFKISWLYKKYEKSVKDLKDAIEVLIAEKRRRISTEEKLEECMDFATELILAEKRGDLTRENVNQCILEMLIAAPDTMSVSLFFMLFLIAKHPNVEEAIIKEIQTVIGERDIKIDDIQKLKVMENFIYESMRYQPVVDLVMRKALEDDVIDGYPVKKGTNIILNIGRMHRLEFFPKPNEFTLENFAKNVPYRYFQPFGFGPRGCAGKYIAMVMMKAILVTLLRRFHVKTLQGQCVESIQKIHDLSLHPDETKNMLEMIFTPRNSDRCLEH
The experiment in a line: Inhibition of CYP19 in human placental microsomes using [1beta-3H]androstenedione substrate. Set-up: species or system Placenta.
Conditions: not given
The IC50 is the concentration that gives 50% inhibition. A higher IC50 goes with lower potency. Compound `CC(C)c1nnc2n1-c1cc(F)c(-c3cccnc3)cc1CC2` returned a 50% inhibitory concentration (IC50) of more than 10 µM.

`Fc1cc(-c2cccnc2)cc2c1-n1c(nnc1-c1ccncc1)CC2`: the IC50 is more than 10 µM.

`CCc1nnc2n1-c1c(F)cc(-c3cccnc3)cc1CC2`: the IC50 was more than 10 µM.

In turn, `COc1cncc(-c2cc(F)c3c(c2)CCc2nnc(C)n2-3)c1` came in with an IC50 of more than 10 µM.

In turn, `Cc1nnc2n1-c1c(F)cc(-c3cncc(C#N)c3)cc1CC2` displayed an IC50 of more than 10 µM.

Turning to `Fc1cc(-c2cccnc2)cc2c1-n1cnnc1CC2`, the IC50 was more than 10 µM.

`Cc1nnc2n1-c1c(F)cc(-c3cccnc3)cc1CC2`: the IC50 is more than 10 µM.

`Fc1cc2c(cc1-c1cccnc1)CCc1nnc(-c3ccccc3)n1-2` came in with an IC50 of more than 10 µM.

Take `Cc1nnc2n1-c1c(F)cc(-c3cncc(C(F)(F)F)c3)cc1CC2`: the IC50 was more than 10 µM.

`CCc1nnc2n1-c1cc(F)c(-c3cccnc3)cc1CC2`: the IC50 is more than 10 µM.

`Fc1cc2c(cc1-c1cccnc1)CCc1nnc(Cc3ccccc3)n1-2` registered an IC50 of more than 10 µM.

Regarding `Cc1nnc2n1-c1cc(F)c(-c3cccnc3)cc1CC2`, the IC50 was more than 10 µM.

The next series addresses T2, Steroid 17-alpha-hydroxylase/17,20 lyase (Homo sapiens, UniProt P05093).
T2 sequence (P05093 whole entry): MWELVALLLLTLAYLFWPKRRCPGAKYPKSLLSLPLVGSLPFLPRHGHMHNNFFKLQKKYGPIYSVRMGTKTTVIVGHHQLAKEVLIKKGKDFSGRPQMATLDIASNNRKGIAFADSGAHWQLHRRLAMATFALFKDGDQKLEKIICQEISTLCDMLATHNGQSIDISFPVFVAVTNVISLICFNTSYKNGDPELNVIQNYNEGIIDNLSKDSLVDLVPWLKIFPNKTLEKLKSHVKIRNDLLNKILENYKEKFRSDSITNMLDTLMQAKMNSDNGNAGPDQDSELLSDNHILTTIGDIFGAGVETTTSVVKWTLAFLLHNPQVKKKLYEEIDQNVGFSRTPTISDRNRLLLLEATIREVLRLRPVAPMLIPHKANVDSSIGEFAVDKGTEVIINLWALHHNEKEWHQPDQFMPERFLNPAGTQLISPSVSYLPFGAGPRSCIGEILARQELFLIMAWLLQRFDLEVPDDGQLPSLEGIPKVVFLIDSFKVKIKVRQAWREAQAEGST
Kind of series: Inhibition of human CYP17 expressed in Escherichia coli coexpressing human CYP17 and NADPH-P450 reductase.
Conditions: not given
Compound `CC(C)c1nnc2n1-c1cc(F)c(-c3cccnc3)cc1CC2` had an IC50 of more than 10 µM.

`Fc1cc(-c2cccnc2)cc2c1-n1c(nnc1-c1ccncc1)CC2`: the IC50 was more than 10 µM.

Compound `CCc1nnc2n1-c1c(F)cc(-c3cccnc3)cc1CC2` showed an IC50 of more than 10 µM.

In the case of `COc1cncc(-c2cc(F)c3c(c2)CCc2nnc(C)n2-3)c1`, the IC50 was more than 10 µM.

For the compound `Cc1nnc2n1-c1c(F)cc(-c3cncc(C#N)c3)cc1CC2`, the IC50 was more than 10 µM.

Compound `Fc1cc(-c2cccnc2)cc2c1-n1cnnc1CC2` registered an IC50 of more than 10 µM.

For `Cc1nnc2n1-c1c(F)cc(-c3cccnc3)cc1CC2`, the IC50 was more than 10 µM.

As to `Fc1cc2c(cc1-c1cccnc1)CCc1nnc(-c3ccccc3)n1-2`, the IC50 is more than 10 µM.

`Cc1nnc2n1-c1c(F)cc(-c3cncc(C(F)(F)F)c3)cc1CC2` had an IC50 of more than 10 µM.

`CCc1nnc2n1-c1cc(F)c(-c3cccnc3)cc1CC2` gave an IC50 of more than 10 µM.

With `Fc1cc2c(cc1-c1cccnc1)CCc1nnc(Cc3ccccc3)n1-2`, the IC50 is more than 10 µM.

The compound `Cc1nnc2n1-c1cc(F)c(-c3cccnc3)cc1CC2` returned an IC50 of more than 10 µM.

For the next series, the target named is T3, Cytochrome P450 11B1, mitochondrial (Homo sapiens, UniProt P15538).
T3 sequence (P15538 whole entry): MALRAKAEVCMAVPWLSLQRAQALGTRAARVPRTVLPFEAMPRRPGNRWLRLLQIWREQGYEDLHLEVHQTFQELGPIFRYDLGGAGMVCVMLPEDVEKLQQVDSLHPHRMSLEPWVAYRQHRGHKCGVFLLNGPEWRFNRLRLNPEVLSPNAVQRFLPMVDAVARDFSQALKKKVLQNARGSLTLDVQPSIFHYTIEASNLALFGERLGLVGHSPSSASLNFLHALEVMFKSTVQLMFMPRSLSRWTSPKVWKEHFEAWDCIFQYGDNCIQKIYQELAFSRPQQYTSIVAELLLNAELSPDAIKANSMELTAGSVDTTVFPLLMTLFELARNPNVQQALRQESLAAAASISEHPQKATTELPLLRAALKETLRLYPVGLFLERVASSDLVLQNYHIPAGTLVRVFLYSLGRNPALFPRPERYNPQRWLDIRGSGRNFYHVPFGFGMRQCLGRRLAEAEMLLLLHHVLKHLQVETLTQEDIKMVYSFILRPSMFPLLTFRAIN
Kind of series: Inhibition of human CYP11B1 expressed in V79 MZh cells using [14C]-deoxycorticosterone substrate incubated for 6 hrs by HPTLC method. It is filed as cell-based, V79MZh.
Conditions: not given
In short, it runs like this: (§1)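 V79 MZh cells expressing human CYP11B1 or CYP11B2 were incubated 6 h with [¹⁴C]-deoxycorticosterone and inhibitor at various concentrations. Steroids were extracted with ethyl acetate, separated by HPTLC and quantified by phosphoimager.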
In turn, `CC(C)c1nnc2n1-c1cc(F)c(-c3cccnc3)cc1CC2` gave an IC50 of more than 10 µM.

On to `Fc1cc(-c2cccnc2)cc2c1-n1c(nnc1-c1ccncc1)CC2`, for which the IC50 is more than 10 µM.

`CCc1nnc2n1-c1c(F)cc(-c3cccnc3)cc1CC2` returned an IC50 of more than 10 µM.

For the compound `Cc1nnc2n1-c1c(F)cc(-c3cncc(C#N)c3)cc1CC2`, the IC50 is more than 10 µM.

`Fc1cc2c(cc1-c1cccnc1)CCc1nnc(-c3ccccc3)n1-2` gave an IC50 of more than 10 µM.

On to `CCc1nnc2n1-c1cc(F)c(-c3cccnc3)cc1CC2`, for which the half-inhibitory concentration (IC50) is more than 10 µM.

Regarding `Fc1cc2c(cc1-c1cccnc1)CCc1nnc(Cc3ccccc3)n1-2`, the IC50 is more than 10 µM.

For the next series, the species on record is Homo sapiens. Kind of series: Selectivity index, ratio of IC50 for human CYP11B1 to IC50 human CYP11B2.
Conditions: not given
As for `COc1cncc(-c2cc(F)c3c(c2)CCc2nnc(C)n2-3)c1`, the Ratio IC50 came to 89.

Take `Fc1cc(-c2cccnc2)cc2c1-n1cnnc1CC2`: the Ratio IC50 amounted to 94.

With `Cc1nnc2n1-c1c(F)cc(-c3cccnc3)cc1CC2`, the Ratio IC50 came out at 272.

Take `Cc1nnc2n1-c1c(F)cc(-c3cncc(C(F)(F)F)c3)cc1CC2`: the Ratio IC50 worked out at 63.

As to `Cc1nnc2n1-c1cc(F)c(-c3cccnc3)cc1CC2`, the Ratio IC50 turned out to be 96.

Test system in the next series: not listed separately
The experiment in a line: Half life in human hepatic microsomes at 1 uM in presence of NADPH system by LC-MS/MS method. It is filed as ADME, Microsome. Conditions: liver microsomes. The method, boiled down: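 Pooled mixed-gender human liver microsomes at 0.5 mg/mL final protein in potassium phosphate–MgCl₂ buffer (100 mM, pH 7.4). Compound at 1 μM final with NADPH system, 37 °C. Samples at 2, 5, 15, 30 and 45 min, quenched with acetonitrile, vortexed, centrifuged, and supernatant analysed by LC–MS/MS.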
The half-life is how long it takes for the measured level to halve. Take `Cc1nnc2n1-c1c(F)cc(-c3cccnc3)cc1CC2`: the half-life at 1 µM was more than 2 h.

Another series has as its target T4, Cytochrome P450 11B2, mitochondrial (Homo sapiens, UniProt P19099).
T4 sequence (P19099 whole entry): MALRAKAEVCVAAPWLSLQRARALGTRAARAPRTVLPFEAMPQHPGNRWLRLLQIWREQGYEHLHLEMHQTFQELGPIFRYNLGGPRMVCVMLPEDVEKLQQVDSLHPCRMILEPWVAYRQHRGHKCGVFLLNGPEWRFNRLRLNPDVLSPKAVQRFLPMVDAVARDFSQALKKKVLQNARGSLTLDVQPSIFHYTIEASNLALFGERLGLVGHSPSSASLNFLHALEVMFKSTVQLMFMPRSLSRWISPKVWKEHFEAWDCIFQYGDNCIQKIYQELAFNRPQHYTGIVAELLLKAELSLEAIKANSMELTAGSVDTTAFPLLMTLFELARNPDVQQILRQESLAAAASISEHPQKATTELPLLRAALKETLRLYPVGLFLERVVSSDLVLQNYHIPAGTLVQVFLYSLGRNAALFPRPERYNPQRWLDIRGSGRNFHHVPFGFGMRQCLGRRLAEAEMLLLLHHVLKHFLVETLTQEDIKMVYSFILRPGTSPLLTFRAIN
The experiment in a line: Inhibition of human CYP11B2 expressed in V79 MZh cells using [14C]-deoxycorticosterone substrate incubated for 6 hrs by HPTLC method. It is filed as cell-based, V79MZh.
Conditions: not given
In short, it runs like this: as §1
In turn, `CC(C)c1nnc2n1-c1cc(F)c(-c3cccnc3)cc1CC2` came in with an IC50 of more than 10 µM.

`Fc1cc(-c2cccnc2)cc2c1-n1c(nnc1-c1ccncc1)CC2` came in with an IC50 of more than 10 µM.

`CCc1nnc2n1-c1c(F)cc(-c3cccnc3)cc1CC2` displayed an IC50 of 0.542 µM.

Compound `Cc1nnc2n1-c1c(F)cc(-c3cncc(C#N)c3)cc1CC2` registered an IC50 of 1.18 µM.

Regarding `Fc1cc2c(cc1-c1cccnc1)CCc1nnc(-c3ccccc3)n1-2`, the IC50 is more than 10 µM.

For the compound `CCc1nnc2n1-c1cc(F)c(-c3cccnc3)cc1CC2`, the midpoint of inhibition, the IC50, lay at 0.979 µM.

Consider `Fc1cc2c(cc1-c1cccnc1)CCc1nnc(Cc3ccccc3)n1-2`, for which the IC50 stood at 4.35 µM. This IC50 is about 4.4-fold higher than that of the compound before.
